From ChEMBL document CHEMBL1145066, “Novel pyrone side tetracyclic psoralen derivatives: synthesis and photobiological evaluation” (J Med Chem, 2003) come the findings set out here.

Activity calls are given as the source filed them. No cut-off for these calls is given here.

The species named for one experiment is Cavia porcellus. In words: Skin Phototoxicity was tested on depilated Guinea Pigs (outbred Dunkin - Hartley strain) and erythema intensity was measured; Absent. The format is functional, organism-based.
Experiment [1] deals with HL-60. In words: Antiproliferative activity against HL-60 (human promyelocytic leukemic cells) after exposure to UV light. It counts as functional, cell-based. In a few lines: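 HL-60 cells grown in RPMI 1640 with 15% heat-inactivated FCS at 37 °C, 5% CO2. 10^5 cells/well were incubated 24 h, then test agent was added at various concentrations in complete medium. After 1 h in the dark, cells received a UVA dose of 0.793 J cm^-2 (lamps emitting >90% at 365 nm) and were incubated 24 h more. Viability was read by trypan blue; IC50 is the 50% reduction in cell number versus control cultures.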

For experiment [2], the system named is HL-60. In words: Antiproliferative activity against HL-60 (human promyelocytic leukemic cells) in dark condition. The format is functional, cell-based.
In experiment [3] the test system is HeLa. The experiment in a line: Antiproliferative activity against HeLa (human cervix adenocarcinoma cells) after exposure to UV light. The format is functional, cell-based. A digest of the protocol:
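HeLa cells grown in F-12 with 10% heat-inactivated FCS at 37 °C, 5% CO2. 10^5 cells/well were incubated 24 h, switched to phenol-red-free DMEM, and given various agent concentrations. After 1 h they were irradiated with UVA at 0.793 J cm^-2 (365 nm lamps). Drug medium was then removed, and cells were kept 24 h in complete F-12. Trypan blue counts gave IC50 versus control.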

Experiment [4] has as its system HeLa. In words: Antiproliferative activity against HeLa (human cervix adenocarcinoma cells) in dark condition. The format is functional, cell-based. A digest of the protocol:
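Dark control on HeLa (F-12, 10% FCS, 37 °C, 5% CO2). 10^5 cells/well were seeded and, after 24 h, given phenol-red-free DMEM with various agent concentrations. No irradiation was applied, and compound was not washed out; cells were kept 24 h in complete F-12 with compound. Viability was by trypan blue; IC50 is the 50% drop in cell number relative to control cultures.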

Turning to `COc1c2occ(C)c2cc2c1oc(=O)c1ccccc12`, in the experiment filed under Cavia porcellus, the Erythema intensity entry is “inactive”. Moreover, the IC50 (in general, the midpoint of a concentration-inhibition curve) with HL-60 [1] was 11.8 µM; with HL-60 [2], more than 20 µM; with HeLa [3] it was more than 20 µM; in the experiment with HeLa [4], more than 20 µM.
For `Cc1coc2c(OCCCN(C)C)c3oc(=O)c4c(c3cc12)CCCC4`, the Erythema intensity entry in the experiment listed under Cavia porcellus is “inactive”. The 50% inhibitory concentration (IC50) in the experiment on HL-60 [1] was 0.95 µM; with HL-60 [2] it was 16 µM; with HeLa [3], 0.68 µM; in the experiment on HeLa [4] it was more than 20 µM.
`Cc1coc2c(O)c3oc(=O)c4ccccc4c3cc12`: in the experiment filed under Cavia porcellus, the Erythema intensity result is “inactive”. Further, the IC50 in the experiment with HL-60 [1], in the experiment on HL-60 [2], with HeLa [3] and in the experiment with HeLa [4] was more than 20 µM in each case.
With `COc1c2occc2cc2ccc(=O)oc12` [METHOXSALEN], the IC50 in the experiment on HL-60 [2] and with HeLa [4] was more than 20 µM throughout.
In the case of `Cc1coc2c(OCCCN(C)C)c3oc(=O)c4ccccc4c3cc12`, the Erythema intensity entry in the experiment filed under Cavia porcellus is “inactive”. Moreover, the IC50 in the experiment on HL-60 [1] was 0.67 µM; with HL-60 [2], 9.9 µM; in the experiment with HeLa [3] it was 0.64 µM; in the experiment on HeLa [4] it was more than 20 µM.
The like results for `Cc1coc2c(O)c3oc(=O)c4c(c3cc12)CCCC4` were, in that order, “inactive”, 17 µM, more than 20 µM, 17.4 µM and more than 20 µM.
`COc1c2occ(C)c2cc2c3c(c(=O)oc12)CCCC3`: the Erythema intensity result in the experiment filed under Cavia porcellus was “inactive”. Also, the IC50 in the experiment on HL-60 [1] is 13 µM; with HL-60 [2] it was more than 20 µM; in the experiment on HeLa [3] it was 15.7 µM; in the experiment on HeLa [4] it was more than 20 µM.
